The structures appear in SMILES notation. Bounds are passed on as bounds.

For test [1], the target named is T1, Angiotensin-converting enzyme (Rattus norvegicus, UniProt P47820).
T1 sequence (P47820 whole entry): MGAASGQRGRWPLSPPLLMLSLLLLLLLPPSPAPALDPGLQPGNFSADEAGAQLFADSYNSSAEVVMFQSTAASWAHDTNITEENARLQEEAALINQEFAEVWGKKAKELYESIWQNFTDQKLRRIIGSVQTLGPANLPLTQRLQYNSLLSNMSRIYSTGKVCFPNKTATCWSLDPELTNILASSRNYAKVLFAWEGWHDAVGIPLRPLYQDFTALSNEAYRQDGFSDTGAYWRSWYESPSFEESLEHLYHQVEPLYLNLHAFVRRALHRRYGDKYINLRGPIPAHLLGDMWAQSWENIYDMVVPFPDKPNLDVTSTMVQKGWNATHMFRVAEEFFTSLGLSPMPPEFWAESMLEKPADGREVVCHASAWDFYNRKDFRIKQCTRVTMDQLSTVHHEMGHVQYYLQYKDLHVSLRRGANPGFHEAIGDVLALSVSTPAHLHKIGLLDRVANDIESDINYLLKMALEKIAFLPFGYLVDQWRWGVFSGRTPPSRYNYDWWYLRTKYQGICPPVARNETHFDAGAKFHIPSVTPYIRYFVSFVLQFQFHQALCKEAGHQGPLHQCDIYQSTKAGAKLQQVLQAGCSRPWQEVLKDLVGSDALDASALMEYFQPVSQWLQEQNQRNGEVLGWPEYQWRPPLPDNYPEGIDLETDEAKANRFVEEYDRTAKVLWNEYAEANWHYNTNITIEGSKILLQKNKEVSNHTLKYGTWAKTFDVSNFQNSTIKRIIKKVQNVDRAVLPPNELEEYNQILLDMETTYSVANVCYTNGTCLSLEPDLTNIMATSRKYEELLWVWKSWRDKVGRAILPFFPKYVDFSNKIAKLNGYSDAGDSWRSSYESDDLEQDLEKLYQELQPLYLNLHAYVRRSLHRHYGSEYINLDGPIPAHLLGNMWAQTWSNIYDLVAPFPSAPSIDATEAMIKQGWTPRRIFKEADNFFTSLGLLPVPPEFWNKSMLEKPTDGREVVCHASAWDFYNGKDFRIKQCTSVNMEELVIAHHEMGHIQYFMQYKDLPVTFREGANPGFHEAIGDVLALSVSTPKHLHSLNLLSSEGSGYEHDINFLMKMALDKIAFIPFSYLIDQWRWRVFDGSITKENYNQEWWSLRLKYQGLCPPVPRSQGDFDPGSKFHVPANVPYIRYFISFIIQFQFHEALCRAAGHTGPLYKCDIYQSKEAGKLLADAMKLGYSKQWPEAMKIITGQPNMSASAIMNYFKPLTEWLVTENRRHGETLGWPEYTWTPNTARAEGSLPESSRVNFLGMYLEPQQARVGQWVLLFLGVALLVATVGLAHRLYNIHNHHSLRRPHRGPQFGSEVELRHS
The test can be described thus: Inhibitory activity against Angiotensin I converting enzyme.

Test [2] deals with Canis familiaris. The test can be described thus: Compound was evaluated for antihypertensive activity in conscious renal hypertensive dogs at a 10 mg/kg dose given orally. It counts as functional, Canis lupus familiaris. Conditions: route oral. The procedure, abridged: (§1)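 Conscious mongrel dogs made hypertensive by bilateral renal artery constriction (Goldblatt). Drug given by gavage in gelatine capsules; systolic pressure fall vs 0 time, observed up to 7 h; Dunnett's t test.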

For test [3], the system named is Canis familiaris. The test can be described thus: Compound was evaluated for antihypertensive activity in conscious renal hypertensive dogs at a 30 mg/kg dose given orally. To be noted: route oral. Format: functional, Canis lupus familiaris. The method in brief:
as §1

The target in test [4] is T2, Angiotensin-converting enzyme (Rattus norvegicus) (UniProt P47820).
T2 sequence (whole entry): T1 sequence (P47820 whole entry)
The test can be described thus: Compound was evaluated for ACE inhibitory activity in conscious normotensive rats at a dose 10 mg/kg given intravenously by determining percent reduction in Angiotensin I converting enzyme response. Details: dose 10 mg/kg. Format: organism-based.

Test [5] deals with T2, Angiotensin-converting enzyme (Rattus norvegicus). The test can be described thus: Compound was evaluated for ACE inhibitory activity in conscious normotensive rats at a dose 1 mg/kg given intravenously by determining percent reduction in Angiotensin I converting enzyme response. Format: organism-based. Details: dose 1 mg/kg.
For test [6] the target is unchanged. The test can be described thus: Compound was evaluated for ACE inhibitory activity in conscious normotensive rats at a dose 10 mg/kg given intravenously by determining percent reduction in Angiotensin I converting enzyme. Details: dose 10 mg/kg. Format: organism-based.

Consider `CC(C)(C)OC(=O)[C@@H]1CCCN1C(=O)[C@@H]1CCC(C)(C)[C@@H]1SC(=O)c1ccccc1`, for which the IC50 (commonly the concentration at which inhibition is half-maximal) in test [1] is 250 µM. The compound `CC(C)(C)OC(=O)[C@@H]1CCCN1C(=O)[C@H]1CCC[C@@H]1SC(=O)c1ccccc1` had an IC50 in test [1] of 250 µM. In test [1], `O=C(S[C@@H]1CCC[C@H]1C(=O)N1CCC[C@H]1C(=O)O)c1ccccc1` had an IC50 of 0.58 µM. The results for the SBP decrease in test [2] and in test [3] were -15% and -18%, respectively. The Change in ACE response in test [4] was -80%. Turning to `O=C(O)[C@@H]1CCCN1C(=O)[C@@H]1CCC[C@H]1S`, the IC50 in test [1] amounted to 1.11 µM. Further, the values for the SBP decrease in test [2] and in test [3] were -18% and -21%, respectively. Further, the Reduction in test [5] was -42%. The Change in ACE response in test [4] is -75%. `CC(C)(C)OC(=O)[C@@H]1CCCN1C(=O)[C@@H]1CCC[C@@H]1SC(=O)c1ccccc1` displayed an IC50 in test [1] of 250 µM.

For `CC(C)(C)OC(=O)[C@@H]1CCCN1C(=O)[C@@H]1CCC[C@H]1SC(=O)c1ccccc1`, in test [1], the IC50 amounted to 250 µM. In the case of `O=C(O)[C@@H]1CCCN1C(=O)[C@H]1CCC[C@@H]1S`, in test [1], the IC50 stood at 34.2 µM. Against the preceding compound, the IC50 is about 7.3-fold lower. As for `O=C(O)[C@@H]1CCCN1C(=O)C1CCCC1S` (some centres not stated), in test [1], the IC50 was 1.64 µM. Against the preceding compound, the IC50 is about 21-fold lower.

For the compound `O=C(S[C@@H]1CC[C@H]1C(=O)N1CCC[C@H]1C(=O)O)c1ccccc1`, the midpoint of inhibition in test [1], the IC50, lay at 5.5 µM. The SBP decrease in test [2] was -15%; in test [3], -17%. Also, the Reduction in test [6] is -60%; in test [5], -45%. In turn, `CC1(C)CC[C@H](C(=O)N2CCC[C@H]2C(=O)O)[C@H]1S` displayed an IC50 in test [1] of 250 µM. For `CC1(C)CC[C@H](C(=O)N2CCC[C@H]2C(=O)O)[C@H]1SC(=O)c1ccccc1`, 250 µM corresponded to half-maximal inhibition in test [1] (IC50). `O=C(O)[C@@H]1CCCN1C(=O)[C@@H]1CC[C@H]1S` registered an IC50 in test [1] of 1.26 µM. The SBP decrease in test [3] is reported as below 10%. In test [1], `O=C(O)[C@@H]1CCCN1C(=O)[C@H]1CCC[C@H]1S` returned an IC50 of 206 µM. Same read-out and setting: for `CC1(C)CC[C@@H](C(=O)N2CCC[C@H]2C(=O)O)[C@@H]1S` the value was 215 µM. On to `CC1(C)CC[C@@H](C(=O)N2CCC[C@H]2C(=O)O)[C@H]1SC(=O)c1ccccc1`, for which the IC50 in test [1] amounted to 250 µM.

In test [1], `CC(C)(C)OC(=O)[C@@H]1CCCN1C(=O)[C@H]1CCC(C)(C)[C@@H]1SC(=O)c1ccccc1` showed an IC50 of 250 µM. Still for that read-out and setting: for `O=C(S[C@@H]1CCC[C@@H]1C(=O)N1CCC[C@H]1C(=O)O)c1ccccc1` the value was 250 µM; for `CC(C)(C)OC(=O)[C@@H]1CCCN1C(=O)[C@H]1CCC[C@H]1SC(=O)c1ccccc1`, 124 µM. As for `O=C(S[C@H]1CC[C@@H]1C(=O)N1CCC[C@H]1C(=O)O)c1ccccc1`, the midpoint of inhibition in test [1], the IC50, lay at 250 µM. Besides, the SBP decrease in test [2] is below 10%; in test [3], -19%. In addition, the Reduction in test [5] was -18%. In addition, the Change in ACE response in test [4] was -30%. On to `C[C@H](CS)C(=O)N1CCC[C@H]1C(=O)O` [CAPTOPRIL], for which the SBP decrease in test [2] was -15%; in test [3] it was -19%.

In the case of `O=C(S[C@H]1CCC[C@H]1C(=O)N1CCC[C@H]1C(=O)O)c1ccccc1`, the IC50 in test [1] was found to be 144 µM. In test [1], `O=C(O)[C@@H]1CCCN1C(=O)C1CCCCC1S` (some centres not stated) had an IC50 of 11.3 µM. Against the preceding compound, the IC50 is about 13-fold lower.

In test [1], `O=C(O)[C@@H]1CCCN1C(=O)[C@@H]1CCC[C@@H]1S` came in with an IC50 of 19.5 µM. Besides, the SBP decrease in test [3] is recorded as below 10%. Also, in test [5], the Reduction was -22%. Further, the Change in ACE response in test [4] was -41%. Consider `O=C(S[C@H]1CCC[C@@H]1C(=O)N1CCC[C@H]1C(=O)O)c1ccccc1`, for which, in test [1], the IC50 turned out to be 144 µM. Regarding `O=C(O)[C@@H]1CCCN1C(=O)[C@H]1CC[C@@H]1S`, half-maximal inhibition in test [1] (IC50) required 12.7 µM. Compound `CC(C)(C)OC(=O)[C@@H]1CCCN1C(=O)[C@H]1CC[C@@H]1SC(=O)c1ccccc1` registered an IC50 in test [1] of 250 µM. With `CC(C)(C)OC(=O)[C@@H]1CCCN1C(=O)[C@@H]1CC[C@H]1SC(=O)c1ccccc1`, the IC50 in test [1] is 250 µM.
